# Calls of active or inactive are those of the source. No cut-off for these calls is given here.
# How the values were obtained:
# [1] = system: Staphylococcus aureus; experiment: Antibacterial activity against methicillin-sensitive Staphylococcus aureus ATCC 29213; assay type: functional
# In short: (§1)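 Incubation 24/48 h at 37 °C. MIC read as the lowest concentration inhibiting growth. MBC determined by transferring 10 μL from wells onto blood agar, taken as the lowest concentration with no visible growth.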
# [2] = system: Enterococcus faecium; experiment: Antibacterial activity against Enterococcus faecium ATCC 19434; assay type: functional; in short: as §1
# [3] = system: Enterococcus faecalis; experiment: Antibacterial activity against vancomycin-resistant Enterococcus faecalis SR7914; assay type: functional
# [4] = system: Enterococcus faecalis; experiment: Antibacterial activity against Enterococcus faecalis ATCC 29212; assay type: functional
# [5] = system: Staphylococcus aureus; experiment: Antibacterial activity against methicillin-resistant Staphylococcus aureus SR3637; assay type: functional
# [6] = system: Enterococcus faecium; experiment: Antibacterial activity against vancomycin-resistant Enterococcus faecium SR7917; assay type: functional
# [7] = system: Bacillus subtilis; experiment: Antibacterial activity against Bacillus subtilis after 24 to 48 hrs by microdilution method; assay type: functional; in short: as §1
# [8] = system: Streptococcus agalactiae; experiment: Antibacterial activity against Streptococcus agalactiae after 24 to 48 hrs by microdilution method; assay type: functional; in short: as §1
# [9] = system: Pseudomonas aeruginosa; experiment: Antibacterial activity against Pseudomonas aeruginosa after 24 to 48 hrs by microdilution method; assay type: functional; in short: as §1
# [10] = system: Escherichia coli; experiment: Antibacterial activity against Escherichia coli after 24 to 48 hrs by microdilution method; assay type: functional; in short: as §1
# [11] = system: Staphylococcus epidermidis; experiment: Antibacterial activity against methicillin-resistant Staphylococcus epidermidis 8700/B after 24 to 48 hrs by microdilution method; assay type: functional
# In short: (§2)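 Broth microdilution MIC on clinical isolates from Teaching Hospital Olomouc, stored at −80 °C. Compounds were serially diluted in brain heart infusion broth over 200–1.56 μg/mL (sometimes extended to 0.78 μg/mL), with an inoculum of 10⁵⁻⁶ CFU/ml per well. Plates were incubated at 37 °C and read at 24/48 h. MIC was taken as the lowest concentration inhibiting growth.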
# [12] = Induction of apoptosis in human Erythroid progenitor cells assessed as caspase 3/7 activation after 4 hrs by Caspase-Glo 3/7 assay
# In short: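 Cord-blood-derived human erythroid progenitor cells plated at 25000 cells/well and exposed to compound prediluted in medium. Caspase 3/7 activation read by Caspase-Glo 3/7 luminescence 4 h after addition, normalized to untreated control cells set as 100%.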
# [13] = system: Enterococcus faecium; experiment: Antibacterial activity against vancomycin-resistant Enterococcus faecium VanA419/ana after 24 to 48 hrs by microdilution method; assay type: functional; in short: as §2
# [14] = system: Enterococcus faecalis; experiment: Antibacterial activity against Enterococcus faecalis CCM 4224 after 24 to 48 hrs by microdilution method; assay type: functional; in short: as §1
# [15] = Cytotoxicity against human Erythroid progenitor cells assessed as cell viability after 48 hrs by CellTiter-blue assay; assay type: cell-based
# In short: (§3)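 Normal human erythroid progenitor cells, expanded from umbilical cord blood, plated at 25000 cells/well immediately before compound addition (added as a 5× predilution in culture medium). Viability by CellTiter-Blue fluorescence 48 h after addition, normalized to untreated cells set as 100%.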
# [16] = Cytotoxicity against human Erythroid progenitor cells assessed as maximum safe concentration after 48 hrs by CellTiter-blue assay; assay type: cell-based; conditions: read-out: Activity; in short: as §3
# [17] = system: Staphylococcus aureus; experiment: Antibacterial activity against methicillin-resistant Staphylococcus aureus 4591 after 24 to 48 hrs by microdilution method; assay type: functional; in short: as §2
# [18] = system: Staphylococcus aureus; experiment: Antibacterial activity against Staphylococcus aureus CCM 4223 after 24 to 48 hrs by microdilution method; assay type: functional; in short: as §1
# [19] = system: Escherichia coli; experiment: Antibacterial activity against permeabilized Escherichia coli DH5[alpha] assessed as cell killing at 10 uM; assay type: functional
# In short: (§4)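 Competent (permeabilized) E. coli DH5α cells were mixed with 5 ng pUC18 (ampR) and serially diluted compound or buffer only. Steps: 30 min on ice, heat shock at 42 °C for 90 s, 5 min on ice, then LB without antibiotic for 1 h at 37 °C with shaking. Plated on LB agarose with ampicillin 100 μg/mL overnight at 37 °C. Colonies counted against the no-compound control.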
# [20] = system: Escherichia coli; experiment: Antibacterial activity against permeabilized Escherichia coli DH5[alpha] assessed as log reduction of colony forming unit at 10 uM; assay type: functional, organism-based; in short: as §4
# [21] = system: Bacillus subtilis; experiment: Inhibition of Bacillus subtilis RNA polymerase using [alpha-32P]-UTP at 1 mM pretreated for 5 mins measured after 15 mins by electrophoresis analysis
# In short: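 Reconstituted B. subtilis RNAP σA holoenzyme (6 nM) with supercoiled pLK7 template carrying the rrnB P1 promoter (4 ng/μL). Nucleotides: ATP/CTP/GTP 200 μM, UTP 10 μM plus 2 μM [α-³²P]-UTP. Compound at 1 mM; 5 min preincubation at 30 °C, started with RNAP, stopped after 15 min with formamide/EDTA.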
# [22] = system: Staphylococcus haemolyticus; experiment: Antibacterial activity against fluoroquinolone-resistant Staphylococcus haemolyticus 16568 after 24 to 48 hrs by microdilution method; assay type: functional; in short: as §2
SMILES,MIC [7] [µg/mL],MIC [8] [µg/mL],MIC [9] [µg/mL],MIC [10] [µg/mL],MIC [11] [µg/mL],Activity [12],MIC [13] [µg/mL],MIC [14] [µg/mL],IC50 [15] [µg/mL],MNTC at 48 h [16] [µg/mL],inhibition [21],further results
CC(C)C[C@@H](NC[C@@H](NC(=O)N[C@H](C(=O)O)C(C)C)[C@@H]1CCNC(=N)N1)C(=O)NCCCN[C@H](C(=O)O)[C@H](O[C@@H]1O[C@H](CN)[C@@H](O)[C@H]1O)[C@H]1O[C@@H](n2ccc(=O)[nH]c2=O)[C@H](O)[C@@H]1O,,,,,,,,,,,,MIC [1]: > 64 µg/mL; MIC [2]: > 64 µg/mL; MIC [3]: > 64 µg/mL; MIC [4]: > 64 µg/mL; MIC [5]: > 64 µg/mL; MIC [6]: > 64 µg/mL
CN(C)[C@@H]1C(O)=C(C(N)=O)C(=O)[C@@]2(O)C(O)=C3C(=O)c4c(O)cccc4[C@@](C)(O)[C@H]3C[C@@H]12 [TETRACYCLINE],2,1,,,,,,,,,,
CCCCCCCCCCCCCCCCCCOP(=O)(CCN1C[C@@H](O)[C@H](O)C1)OC[C@H]1O[C@@H](n2ccc(=O)[nH]c2=O)[C@H](O)[C@@H]1O (some centres not stated),6.25,3.13,> 200,> 200,6.25,Non-toxic,6.25,6.25,36,15.6,,MIC [17]: 200 µg/mL; MIC [18]: 12.5 µg/mL
CCCCCCCCCCCCCCCCOCCCOP(=O)(CCN1C[C@@H](O)[C@H](O)C1)OC[C@H]1O[C@@H](n2ccc(=O)[nH]c2=O)[C@H](O)[C@@H]1O (some centres not stated),6.25,3.13,> 200,> 200,3.13,Non-toxic,6.25,12.5,91,62.5,inactive,Activity [19]: 90%; Activity [20]: Active
CCCCCCCCCCCCCCCCOP(=O)(CCN1C[C@@H](O)[C@H](O)C1)OC[C@H]1O[C@@H](n2ccc(=O)[nH]c2=O)[C@H](O)[C@@H]1O (mixture of isomers),,,,,,,,,,,,Activity [20]: Active
CCCCCCCCCCCCCCOP(=O)(CCN1C[C@@H](O)[C@H](O)C1)OC[C@H]1O[C@@H](n2ccc(=O)[nH]c2=O)[C@H](O)[C@@H]1O (some centres not stated),6.25,6.25,> 200,> 200,12.5,Non-toxic,12.5,12.5,58,31.2,,MIC [22]: 12.5 µg/mL; MIC [17]: 25 µg/mL; MIC [18]: 12.5 µg/mL
CCCCCCCCCCCCCCCCOCCCOP(=O)(CCN1C[C@@H](O)[C@@H](O)[C@@H](O)C1)OC[C@H]1O[C@@H](n2ccc(=O)[nH]c2=O)[C@H](O)[C@@H]1O (some centres not stated),,12.5,> 200,> 200,,Non-toxic,,,149,62.5,inactive,
CCCCCCCCCCCCCCCCOCCCOP(=O)(CCN1C[C@H](O)[C@@H](O)C1)OC[C@H]1O[C@@H](n2ccc(=O)[nH]c2=O)[C@H](O)[C@@H]1O (some centres not stated),6.25,6.25,> 200,> 200,6.25,Non-toxic,6.25,12.5,47,31.2,inactive,
"CCCCCCCCCCCCCCCCOP(=O)(CCN1C[C@@H](O)[C@H](O)C1)OC[C@H]1O[C@@H](n2ccc(=O)[nH]c2=O)[C@H](O)[C@@H]1O (single isomer, unassigned; diastereomer 2)",,,,,,,,,,,,Activity [7]: Active; Activity [14]: Active; Activity [18]: Active; Activity [8]: Active
CCOP(=O)(CCN1C[C@@H](O)[C@H](O)C1)OC[C@H]1O[C@@H](n2ccc(=O)[nH]c2=O)[C@H](O)[C@@H]1O (some centres not stated),,,> 200,> 200,,Non-toxic,,,,,,
